{
  "source": "ChEMBL document CHEMBL4732101",
  "about": "“Novel quinolone-based potent and selective HDAC6 inhibitors: Synthesis, molecular modeling studies and biological investigation” (Eur J Med Chem, 2021)",
  "key": {"Histone deacetylase 8": {"molecular_target": "T1, Histone deacetylase 8 (Homo sapiens, UniProt Q9BY41)", "T1 sequence (Q9BY41 whole entry)": "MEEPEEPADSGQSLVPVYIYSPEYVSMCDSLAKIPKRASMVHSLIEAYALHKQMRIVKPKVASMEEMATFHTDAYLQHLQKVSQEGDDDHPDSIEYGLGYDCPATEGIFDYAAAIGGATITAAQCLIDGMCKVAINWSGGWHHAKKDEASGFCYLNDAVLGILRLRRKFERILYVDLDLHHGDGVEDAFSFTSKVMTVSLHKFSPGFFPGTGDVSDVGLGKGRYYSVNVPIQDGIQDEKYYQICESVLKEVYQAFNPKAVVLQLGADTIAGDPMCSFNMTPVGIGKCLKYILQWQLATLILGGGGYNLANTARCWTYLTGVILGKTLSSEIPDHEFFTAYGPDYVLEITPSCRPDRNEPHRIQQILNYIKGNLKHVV", "experiment": "Inhibition of recombinant human HDAC8 using Fluor-de-Lys as substrate measured after 1 hr by fluorescence assay"}, "NIH3T3": {"tested_on": "NIH3T3", "experiment": "Cytotoxicity against mouse NIH/3T3 cells assessed as reduction in cell viability after 24 hrs by neutral red uptake assay", "format": "cell-based", "details": "NIH3T3, 24 h", "in_short": "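NIH3T3 fibroblasts seeded at 5 x 10^4 per well and cultured 24 h at 37 °C, 5% CO2. DMSO-solubilized samples added at 8 to 160 µM for 24 h; medium as negative control. Neutral Red medium applied 3 h, dye desorbed in acetic acid/ethanol, absorbance read at 540 nm. Three experiments, six replicates per concentration; viability normalized to % control.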"}, "HCT-116 [1]": {"tested_on": "HCT-116", "experiment": "Cytotoxicity against human HCT-116 cells assessed as cell viability measured after 48 hrs by MTT assay relative to control", "format": "functional", "in_short": "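HCT-116 cells grown in DMEM with 10% FBS, 2 mM L-glutamine and antibiotics. 2.5×10^4 cells/well treated in triplicate at 50, 25, 10, 5 and 1 µM for 12, 24 or 48 h. Then MTT 0.5 mg/ml for 3 h, supernatant removed, formazan dissolved in isopropanol, absorbance read at 570 nm. IC50 derived from the concentration series.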"}, "HCT-116 [2]": {"tested_on": "HCT-116", "experiment": "Induction of apoptosis in human HCT-116 cells assessed as increase in PARP cleavage at 10 uM measured after 24 hrs by Western blot analysis", "format": "functional, cell-based", "in_short": "(§1)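 HCT-116 or U937 cells treated at 10 µM for 12 and 24 h. […] Western blot used 40 µg total protein or 5 µg acid-extracted histone. Blots probed for cleaved PARP, acetylated tubulin, H3K9/14ac and Hsp90(AcLys294), normalized to GAPDH or H4. Compared with control cells by one-way ANOVA and Dunnett's test.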"}, "[3]": {"molecular_target": "T2, Protein deacetylase HDAC6 (Homo sapiens) (UniProt Q9UBN7)", "T2 sequence (whole entry)": "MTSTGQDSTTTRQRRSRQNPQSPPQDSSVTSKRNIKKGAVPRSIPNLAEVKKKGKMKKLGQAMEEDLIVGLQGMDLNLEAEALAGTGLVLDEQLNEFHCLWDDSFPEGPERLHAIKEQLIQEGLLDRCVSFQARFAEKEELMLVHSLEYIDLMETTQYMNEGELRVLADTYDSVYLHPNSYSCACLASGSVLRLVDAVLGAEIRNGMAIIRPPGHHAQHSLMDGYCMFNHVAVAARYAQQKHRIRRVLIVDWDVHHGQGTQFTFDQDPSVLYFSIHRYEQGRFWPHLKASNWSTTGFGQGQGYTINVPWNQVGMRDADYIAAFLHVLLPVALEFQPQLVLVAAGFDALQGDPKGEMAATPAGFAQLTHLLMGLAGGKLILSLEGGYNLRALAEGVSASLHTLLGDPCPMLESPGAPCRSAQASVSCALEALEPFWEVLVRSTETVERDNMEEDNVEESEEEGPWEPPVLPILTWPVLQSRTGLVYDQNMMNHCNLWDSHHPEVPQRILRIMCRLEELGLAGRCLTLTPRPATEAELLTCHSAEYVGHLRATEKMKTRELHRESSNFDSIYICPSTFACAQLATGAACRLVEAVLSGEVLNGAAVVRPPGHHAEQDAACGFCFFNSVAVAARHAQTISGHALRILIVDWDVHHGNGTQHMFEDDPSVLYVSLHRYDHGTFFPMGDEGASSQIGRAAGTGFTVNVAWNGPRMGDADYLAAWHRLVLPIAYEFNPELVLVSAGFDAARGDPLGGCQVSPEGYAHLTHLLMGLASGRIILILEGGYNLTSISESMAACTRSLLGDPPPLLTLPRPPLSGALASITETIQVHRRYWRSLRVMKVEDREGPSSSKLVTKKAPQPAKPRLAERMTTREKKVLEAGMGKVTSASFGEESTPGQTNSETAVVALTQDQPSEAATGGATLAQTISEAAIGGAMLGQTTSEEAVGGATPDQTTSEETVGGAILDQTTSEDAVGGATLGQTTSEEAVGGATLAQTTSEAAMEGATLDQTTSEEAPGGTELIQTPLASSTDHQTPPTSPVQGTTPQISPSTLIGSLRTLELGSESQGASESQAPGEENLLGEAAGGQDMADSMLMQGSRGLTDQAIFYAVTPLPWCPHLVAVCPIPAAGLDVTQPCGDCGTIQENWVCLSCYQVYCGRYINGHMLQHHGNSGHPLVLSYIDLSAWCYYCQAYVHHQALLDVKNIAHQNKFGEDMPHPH", "experiment": "Inhibition of HDAC6 in human HCT-116 cells assessed as increase in Hsp90(AcLys294) acetylation at 10 uM measured after 12 to 24 hrs by Western blot analysis", "format": "cell-based", "details": "time 12-24 hrs", "in_short": "as §1"}, "[4]": {"experiment": "Stability of compound in pH 3 buffer assessed as parent compound remaining at 250 uM measured after 24 hrs by HPLC/UV/DAD method", "format": "physicochemical", "details": "read-out: Stabilty", "in_short": "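10 mM DMSO stock diluted to 250 µM (2.5% DMSO) in 50 mM acetic acid, pH 3.0, and shaken 24 h at 25 °C. For solubility, samples filtered, diluted 1:2, quantified by HPLC-UV at 254 nm against a standard. For stability, percent remaining taken as the 24 h peak area over the T0 peak area. Triplicate analyses averaged.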"}, "[5]": {"experiment": "Mutagenicity in Salmonella typhimurium TA100 at 5 to 230 uM measured after 90 mins in presence of rat liver S9 fraction by Ames test", "format": "toxicity, subcellular", "details": "salmonella enterica subsp. enterica serovar typhimurium, s9, 1.5 h, dose 5-230 µM"}, "[6]": {"experiment": "Mutagenicity in Salmonella typhimurium TA98 at 5 to 230 uM measured after 90 mins in absence of rat liver S9 fraction by Ames test", "format": "toxicity", "details": "salmonella enterica subsp. enterica serovar typhimurium, 1.5 h, dose 5-230 µM"}, "[7]": {"experiment": "Mutagenicity in Salmonella typhimurium TA100 at 5 to 230 uM measured after 90 mins in absence of rat liver S9 fraction by Ames test", "format": "toxicity", "details": "salmonella enterica subsp. enterica serovar typhimurium, s9, 1.5 h, dose 5-230 µM"}, "[8]": {"experiment": "Cytotoxicity against human PBMC cells assessed as reduction in cell viability at 90 uM measured after 24 to 48 hrs by GUAVA easyCyte cytometric method", "format": "cell-based", "details": "time 24-48 hrs", "in_short": "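PBMCs seeded at 1.5 x10^6/mL in complete medium and exposed to 15, 45 or 90 µM test compound, or DMSO vehicle, for 24 h and 48 h. Percentage of viable cells determined by flow cytometry with ViaCount reagent.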"}},
  "note": "Active and inactive are the calls of the source. The rule behind the calls is not given here.",
  "data": [
    {"smiles": "CCN(CC)Cc1ccc(Cn2c(=O)c(OCc3ccc(C(=O)NO)cc3)c(-c3cccnc3)c3ccccc32)cc1", "values": [
      {"measurement": "IC50", "setting": "Histone deacetylase 8", "result": 0.49, "unit": "µM"},
      {"measurement": "Kapp", "setting": "Histone deacetylase 8; human, 1 h", "result": 0.4, "unit": "µM"},
      {"measurement": "IC50", "setting": "NIH3T3", "result": 90, "unit": "µM"},
      {"measurement": "Activity", "setting": "HCT-116 [1]", "result": 10, "unit": "%"},
      {"measurement": "Activity", "setting": "HCT-116 [2]", "result": "Active"},
      {"measurement": "inhibition", "setting": "[3]", "result": "Active"},
      {"measurement": "remaining at 24 h, 250 µM", "setting": "[4]", "result": "> 95", "unit": "%"},
      {"measurement": "Activity", "setting": "[5]", "result": "Non-Toxic"},
      {"measurement": "Activity", "setting": "[6]", "result": "Non-Toxic"},
      {"measurement": "Activity", "setting": "[7]", "result": "Non-Toxic"},
      {"measurement": "Activity", "setting": "[8]", "result": "Toxic"}
    ]}
  ]
}
